Peptide text beside a SMILES is read from it. * marks the point of attachment. NH(4-amidinobenzyl) = N=C(N)c1ccc(CN*)cc1
What was measured:
[1] = test system: LNCaP; assay: Antiproliferative activity against human LNCAP cells assessed as reduction in metabolic activity after 72 hrs by MTT assay; format: functional, cell-based
Method in brief: (§1)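 Cells kept at 37°C, 5% CO2 in RPMI 1640 (DU145 with 5% FBS, 1500 cells/well; LNCaP with 10% FBS, 2500 cells/well) on poly-L-lysine coated plates. Peptides added 24 h after plating in fresh serum medium at 0, 1, 10, 25, 50, 75, 100, 250 µM for 72 h. MTT 1 mg/mL final for 4 h; formazan dissolved in 2-propanol HCl. Signal normalised to water vehicle; IC50 from dose-response curves.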

[2] = test system: DU-145; assay: Antiproliferative activity against human DU145 cells assessed as reduction in metabolic activity after 72 hrs by MTT assay; format: functional, cell-based; settings: DU-145, 72 h; method in brief: as §1
[3] = species on record: Homo sapiens; assay: Selectivity index, ratio of Ki for recombinant human furin expressed in drosophila S2 cells to Ki for recombinant human PACE4 expressed in drosophila S2 cells; format: cell-based
Method in brief: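 Ratio Ki(furin)/Ki(PACE4). […] PACE4 buffer was BisTris pH 6.5; furin buffer was HEPES pH 7.5, or BisTris pH 6.5 for His peptides. Ki fitted by Morrison equation from three independent experiments.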

[4] = molecular target: Furin (Homo sapiens, UniProt P09958); assay: Inhibition of recombinant human furin expressed in drosophila S2 cells using pyrGlu-Arg-Thr-Lys-Arg-7-amido-4-methylcoumarin as substrate after 60 mins by spectrofluorometry method; format: cell-based
Method in brief: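 Human recombinant purified furin at 2 units/100 µL (0.54 nM), in 100 mM HEPES pH 7.5, 1 mM CaCl2, 1 mM β-mercaptoethanol, 1.8 mg/mL BSA. His-containing peptides run instead in 20 mM BisTris pH 6.5 with the same additives. Substrate 100 µM, KM 5.04 µM. Inhibitor 1 nM to 10 µM; 60 min at 37°C. Fluorescence ex 370 / em 460 nm. Ki by Morrison equation; triplicate experiments, mean ± SD.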

[5] = molecular target: T1, Proprotein convertase subtilisin/kexin type 6 (Homo sapiens, UniProt P29122); assay: Inhibition of recombinant human PACE4 expressed in drosophila S2 cells using pyrGlu-Arg-Thr-Lys-Arg-7-amido-4-methylcoumarin as substrate after 60 mins by spectrofluorometry method; format: cell-based
T1 sequence (P29122 whole entry): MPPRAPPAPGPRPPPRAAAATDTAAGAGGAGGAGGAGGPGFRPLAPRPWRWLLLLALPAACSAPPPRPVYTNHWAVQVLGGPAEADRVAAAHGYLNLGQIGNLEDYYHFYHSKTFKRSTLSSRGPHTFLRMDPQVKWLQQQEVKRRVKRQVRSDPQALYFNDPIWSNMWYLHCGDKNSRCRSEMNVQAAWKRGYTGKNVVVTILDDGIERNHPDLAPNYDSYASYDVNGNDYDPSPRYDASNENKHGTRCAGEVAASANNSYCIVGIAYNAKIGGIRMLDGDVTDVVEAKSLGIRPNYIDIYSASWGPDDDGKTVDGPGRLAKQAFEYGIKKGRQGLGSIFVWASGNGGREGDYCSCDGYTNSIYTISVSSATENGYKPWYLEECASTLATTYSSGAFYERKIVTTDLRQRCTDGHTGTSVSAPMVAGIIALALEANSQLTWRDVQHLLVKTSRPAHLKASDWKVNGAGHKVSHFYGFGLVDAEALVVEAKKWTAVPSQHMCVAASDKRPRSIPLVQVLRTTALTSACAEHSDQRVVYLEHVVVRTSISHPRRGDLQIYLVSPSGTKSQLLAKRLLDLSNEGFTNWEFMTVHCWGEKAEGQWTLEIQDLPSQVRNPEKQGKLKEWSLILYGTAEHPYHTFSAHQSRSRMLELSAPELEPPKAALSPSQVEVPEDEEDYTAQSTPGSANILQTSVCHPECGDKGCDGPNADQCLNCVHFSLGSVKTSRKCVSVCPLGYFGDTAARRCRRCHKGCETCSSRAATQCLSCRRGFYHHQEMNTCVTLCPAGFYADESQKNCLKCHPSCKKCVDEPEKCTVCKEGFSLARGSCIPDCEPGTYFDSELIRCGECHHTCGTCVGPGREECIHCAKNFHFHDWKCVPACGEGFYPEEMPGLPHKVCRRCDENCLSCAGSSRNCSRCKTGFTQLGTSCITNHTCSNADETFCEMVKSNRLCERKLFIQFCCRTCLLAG
Method in brief: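 Human recombinant purified PACE4 at 2 units/100 µL (20.18 nM), in 20 mM BisTris pH 6.5, 1 mM CaCl2, 1.8 mg/mL BSA. Substrate 100 µM, KM 4.035 µM. Inhibitor 1 nM to 10 µM; 60 min at 37°C. Fluorescence ex 370 / em 460 nm. Ki by Morrison tight-binding equation; three independent experiments, mean ± SD.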

Chain of Furin (P09958 whole entry): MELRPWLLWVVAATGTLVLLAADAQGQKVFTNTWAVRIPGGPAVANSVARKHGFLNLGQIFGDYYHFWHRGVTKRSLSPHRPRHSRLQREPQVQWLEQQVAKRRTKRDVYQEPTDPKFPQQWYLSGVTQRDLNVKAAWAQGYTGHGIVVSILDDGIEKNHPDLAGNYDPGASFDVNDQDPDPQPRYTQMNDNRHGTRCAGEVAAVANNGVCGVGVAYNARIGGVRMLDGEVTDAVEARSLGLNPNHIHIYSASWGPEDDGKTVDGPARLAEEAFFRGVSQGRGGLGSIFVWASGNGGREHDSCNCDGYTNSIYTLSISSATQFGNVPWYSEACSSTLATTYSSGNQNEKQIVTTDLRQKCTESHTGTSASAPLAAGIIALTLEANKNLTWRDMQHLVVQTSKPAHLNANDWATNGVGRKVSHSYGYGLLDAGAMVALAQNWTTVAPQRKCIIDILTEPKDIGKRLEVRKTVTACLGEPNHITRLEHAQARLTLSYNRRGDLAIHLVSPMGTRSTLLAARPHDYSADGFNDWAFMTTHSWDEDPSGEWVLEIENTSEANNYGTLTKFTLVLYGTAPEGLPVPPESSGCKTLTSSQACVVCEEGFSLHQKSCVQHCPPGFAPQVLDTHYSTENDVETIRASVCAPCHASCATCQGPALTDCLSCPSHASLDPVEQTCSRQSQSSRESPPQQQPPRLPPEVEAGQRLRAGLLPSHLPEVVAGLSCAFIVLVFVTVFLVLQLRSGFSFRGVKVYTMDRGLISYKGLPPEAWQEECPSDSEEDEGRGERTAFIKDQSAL

IC50 [1] [nM] | IC50 [2] [nM] | Ki [4] [nM] | Ki [5] [nM] | SMILES | Ratio Ki [3]
120000 | 150000 | 7 | 8 | CC(=O)N[C@@H](CCC(=O)O)C(=O)N[C@@H](CC(C)C)C(=O)N[C@@H](CC(C)C)C(=O)N[C@@H](CC(C)C)C(=O)N[C@@H](CCCNC(=N)N)C(=O)N[C@H](C(=O)N[C@@H](CCCCN)C(=O)NCc1ccc(C(=N)N)cc1)C(C)C (Ac-ELLLRVK-{NH(4-amidinobenzyl)}) | 0.9
41000 | 30000 | 9 | 9 | CC(=O)N[C@@H](Cc1ccccc1)C(=O)N[C@@H](CC(C)C)C(=O)N[C@@H](CC(C)C)C(=O)N[C@@H](CC(C)C)C(=O)N[C@@H](CCCNC(=N)N)C(=O)N[C@H](C(=O)N[C@@H](CCCCN)C(=O)NCc1ccc(C(=N)N)cc1)C(C)C (Ac-FLLLRVK-{NH(4-amidinobenzyl)}) | 1
40000 | 27000 | 5 | 5 | CC[C@H](C)[C@H](NC(C)=O)C(=O)N[C@@H](CC(C)C)C(=O)N[C@@H](CC(C)C)C(=O)N[C@@H](CC(C)C)C(=O)N[C@@H](CCCNC(=N)N)C(=O)N[C@H](C(=O)N[C@@H](CCCCN)C(=O)NCc1ccc(C(=N)N)cc1)C(C)C (Ac-ILLLRVK-{NH(4-amidinobenzyl)}) | 1
31000 | 36000 | 7 | 8 | CC(=O)N[C@@H](CC(C)C)C(=O)N[C@@H](Cc1ccccc1)C(=O)N[C@@H](CC(C)C)C(=O)N[C@@H](CC(C)C)C(=O)N[C@@H](CCCNC(=N)N)C(=O)N[C@H](C(=O)N[C@@H](CCCCN)C(=O)NCc1ccc(C(=N)N)cc1)C(C)C (Ac-LFLLRVK-{NH(4-amidinobenzyl)}) | 0.9
40000 | 31000 | 2 | 2.5 | CC[C@H](C)[C@H](NC(=O)[C@H](CC(C)C)NC(C)=O)C(=O)N[C@@H](CC(C)C)C(=O)N[C@@H](CC(C)C)C(=O)N[C@@H](CCCNC(=N)N)C(=O)N[C@H](C(=O)N[C@@H](CCCCN)C(=O)NCc1ccc(C(=N)N)cc1)C(C)C (Ac-LILLRVK-{NH(4-amidinobenzyl)}) | 0.8
40000 | 38000 | 5 | 16 | CC(=O)N[C@@H](CC(C)C)C(=O)N[C@@H](CC(C)C)C(=O)N[C@@H](Cc1ccccc1)C(=O)N[C@@H](CC(C)C)C(=O)N[C@@H](CCCNC(=N)N)C(=O)N[C@H](C(=O)N[C@@H](CCCCN)C(=O)NCc1ccc(C(=N)N)cc1)C(C)C (Ac-LLFLRVK-{NH(4-amidinobenzyl)}) | 0.3
80000 | 32000 | 30 | 10 | CC[C@H](C)[C@H](NC(=O)[C@H](CC(C)C)NC(=O)[C@H](CC(C)C)NC(C)=O)C(=O)N[C@@H](CC(C)C)C(=O)N[C@@H](CCCNC(=N)N)C(=O)N[C@H](C(=O)N[C@@H](CCCCN)C(=O)NCc1ccc(C(=N)N)cc1)C(C)C (Ac-LLILRVK-{NH(4-amidinobenzyl)}) | 3
50000 | 40000 | 6 | 4 | CC(=O)N[C@@H](CC(C)C)C(=O)N[C@@H](CC(C)C)C(=O)N[C@@H](CC(C)C)C(=O)N[C@@H](Cc1ccccc1)C(=O)N[C@@H](CCCNC(=N)N)C(=O)N[C@H](C(=O)N[C@@H](CCCCN)C(=O)NCc1ccc(C(=N)N)cc1)C(C)C (Ac-LLLFRVK-{NH(4-amidinobenzyl)}) | 1.5
28000 | 50000 | 27 | 8 | CC[C@H](C)[C@H](NC(=O)[C@H](CC(C)C)NC(=O)[C@H](CC(C)C)NC(=O)[C@H](CC(C)C)NC(C)=O)C(=O)N[C@@H](CCCNC(=N)N)C(=O)N[C@H](C(=O)N[C@@H](CCCCN)C(=O)NCc1ccc(C(=N)N)cc1)C(C)C (Ac-LLLIRVK-{NH(4-amidinobenzyl)}) | 3.4
26000 | 12000 | 4 | 5 | CC(=O)N[C@@H](CC(C)C)C(=O)N[C@@H](CC(C)C)C(=O)N[C@@H](CC(C)C)C(=O)N[C@@H](CCC(N)=O)C(=O)N[C@@H](CCCNC(=N)N)C(=O)N[C@H](C(=O)N[C@@H](CCCCN)C(=O)NCc1ccc(C(=N)N)cc1)C(C)C (Ac-LLLQRVK-{NH(4-amidinobenzyl)}) | 0.8
60000 | 45000 | 4 | 2.1 | CC(=O)N[C@@H](CC(C)C)C(=O)N[C@@H](CC(C)C)C(=O)N[C@@H](CC(C)C)C(=O)N[C@H](C(=O)N[C@@H](CCCNC(=N)N)C(=O)N[C@H](C(=O)N[C@@H](CCCCN)C(=O)NCc1ccc(C(=N)N)cc1)C(C)C)C(C)C (Ac-LLLVRVK-{NH(4-amidinobenzyl)}) | 1.9
130000 | 50000 | 5.9 | 4.8 | CC(=O)N[C@@H](CC(C)C)C(=O)N[C@@H](CC(C)C)C(=O)N[C@@H](Cc1ccc(O)cc1)C(=O)N[C@@H](CC(C)C)C(=O)N[C@@H](CCCNC(=N)N)C(=O)N[C@H](C(=O)N[C@@H](CCCCN)C(=O)NCc1ccc(C(=N)N)cc1)C(C)C (Ac-LLYLRVK-{NH(4-amidinobenzyl)}) | 1.2
50000 | 35000 | 13 | 8 | CC(=O)N[C@@H](CC(C)C)C(=O)N[C@@H](Cc1c[nH]c2ccccc12)C(=O)N[C@@H](CC(C)C)C(=O)N[C@@H](CC(C)C)C(=O)N[C@@H](CCCNC(=N)N)C(=O)N[C@H](C(=O)N[C@@H](CCCCN)C(=O)NCc1ccc(C(=N)N)cc1)C(C)C (Ac-LWLLRVK-{NH(4-amidinobenzyl)}) | 1.6
> 250000 | 150000 | 3 | 3 | CC(=O)N[C@@H](CCC(N)=O)C(=O)N[C@@H](CC(C)C)C(=O)N[C@@H](CC(C)C)C(=O)N[C@@H](CC(C)C)C(=O)N[C@@H](CCCNC(=N)N)C(=O)N[C@H](C(=O)N[C@@H](CCCCN)C(=O)NCc1ccc(C(=N)N)cc1)C(C)C (Ac-QLLLRVK-{NH(4-amidinobenzyl)}) | 1
> 250000 | 100000 | 4 | 6 | CC(=O)N[C@@H](CO)C(=O)N[C@@H](CC(C)C)C(=O)N[C@@H](CC(C)C)C(=O)N[C@@H](CC(C)C)C(=O)N[C@@H](CCCNC(=N)N)C(=O)N[C@H](C(=O)N[C@@H](CCCCN)C(=O)NCc1ccc(C(=N)N)cc1)C(C)C (Ac-SLLLRVK-{NH(4-amidinobenzyl)}) | 0.7
110000 | 140000 | 2.4 | 4 | CC(=O)N[C@H](C(=O)N[C@@H](CC(C)C)C(=O)N[C@@H](CC(C)C)C(=O)N[C@@H](CC(C)C)C(=O)N[C@@H](CCCNC(=N)N)C(=O)N[C@H](C(=O)N[C@@H](CCCCN)C(=O)NCc1ccc(C(=N)N)cc1)C(C)C)[C@@H](C)O (Ac-TLLLRVK-{NH(4-amidinobenzyl)}) | 0.6

Reference: ChEMBL document CHEMBL4049407, “Positional Scanning Identifies the Molecular Determinants of a High Affinity Multi-Leucine Inhibitor for Furin and PACE4” (J Med Chem, 2017)
